# According to ChEMBL document CHEMBL1139837, “Synthesis and transfection efficiencies of new lipophilic polyamines” (J Med Chem, 2007):
# The source made the active and inactive calls.
# Tests used:
# [1] = system: CHO-K1; assay: Transfection efficiency in eGFP encoding DNA transfected CHOK1 cells after 24 hrs at 5 ug/mL; type: functional, Cricetulus griseus
# Summary of the method: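 Subconfluent (~50%) CHO-K1 cells were exposed 4 h at 37 °C in F12K to 1 µg/mL eGFP plasmid complexed with lipid (0.5, 2.5 or 5 µg/mL). Medium was then replaced with growth medium for 24 h. Trypsinized cells were scored by FACS. The gate was set above the no-plasmid/no-lipid threshold (5.5), giving % GFP-positive cells; mean ± SD.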
# [2] = system: CHO-K1; assay: Increase in uptake of DNA in CHOK1 cells after 4 hrs; type: functional, cell-based; details: Cricetulus griseus
# Summary of the method: (§1)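 Confluent CHO-K1 cells, rinsed, were incubated 4 h at 37 °C in serum-free F12K with 1 µg/mL Alexa Fluor-488-labeled DNA complexed with cationic lipid at 0.5, 2.5 or 5 µg/mL. Cells were washed with PBS, trypsinized, washed with ice-cold PBS/1% BSA to remove surface signal, then assayed by flow cytometry for internalized fluorescence. Gated percent positive cells were set against DNA-only cells; mean ± SD.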
# [3] = system: CHO; assay: Survival of CHO cells after 48 hrs upto 6.4 uM; type: functional, Cricetulus griseus
# Summary of the method: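 CHO cells grown at 37 °C, 5% CO2, in RPMI with 10% fetal calf serum, 2 mM glutamine, penicillin/streptomycin and 2 mM aminoguanidine. Viability was checked by trypan blue before each run. Cells were plated at 2e3 cells/mL in 96-well plates and dosed after overnight incubation. DMSO was kept below 40 µM. Growth after 48 h was read as MTT formazan absorbance at 540 nm.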
# [4] = system: CHO; assay: Cytotoxicity against CHO cells after 24 hrs at 0.5 uM; type: cell-based, Cricetulus griseus; details: chinese hamster
# [5] = system: CHO-K1; assay: Increase in uptake of DNA in CHOK1 cells after 4 hrs at 5 ug/mL; type: functional, cell-based; details: Cricetulus griseus; summary of the method: as §1
# [6] = Inhibition of [14C]spermine uptake into polyamine transporter in CHOK1 cells; type: cell-based; details: Cricetulus griseus, CHO-K1
# Summary of the method: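 Subconfluent CHO-K1 cells were rinsed three times in F12K and dosed with varying compound concentrations. They were incubated 20 min with 1 µM [14C]spermine (31 Ci/mol) in serum-free medium, rinsed (including 1 mM spermine washes), and lysed in 0.5 M NaOH for 1 h at 37 °C. Lysates were neutralized and scintillation-counted to give an IC50.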
Compound,Activity [1],Activity [2],Survival [3],Activity [4],Activity [5],IC50 [6]
CCCCCCCC/C=C/CCCCCCCCOc1ccc(CNCCCCCCCCN)cc1OCCCCCCCC/C=C/CCCCCCCC,23%,Dose-dependent effect,>=90%,–,–,–
CCCCCCCC/C=C/CCCCCCCCOc1ccc(C(=O)NCCCCNCCCCNCCCCN)cc1OCCCCCCCC/C=C/CCCCCCCC,–,Dose-dependent effect,–,95%,–,–
CCCCCCCC/C=C/CCCCCCCCOc1ccc(CNCCCCN)cc1OCCCCCCCC/C=C/CCCCCCCC,38%,Dose-dependent effect,>=90%,–,Active,–
CCCCCCCC/C=C/CCCCCCCCOc1ccc(CNCCCCNCCCCN)cc1OCCCCCCCC/C=C/CCCCCCCC,49%,Dose-dependent effect,>=90%,–,Active,–
CCCCCCCC/C=C/CCCCCCCCOc1ccc(CNCCCCNCCCCNCCCCN)cc1OCCCCCCCC/C=C/CCCCCCCC,67%,Dose-dependent effect,>=90%,–,Active,10 µM
CCCCCCCC/C=C/CCCCCCCCOc1ccc(C(=O)NCCCCNCCCCN)cc1OCCCCCCCC/C=C/CCCCCCCC,40%,Dose-dependent effect,>=90%,–,–,–
CCCCCCCC/C=C/CCCCCCCCOc1ccc(CNCCOCCOCCN)cc1OCCCCCCCC/C=C/CCCCCCCC,25%,Dose-dependent effect,>=90%,–,–,–
